pIC50: −log10 of the molar value. Calls of active or inactive are those of the source. No cut-off for these calls is given here.
Tests used:
[1] = target: Cytochrome P450 2D6 (Homo sapiens, UniProt P10635); assay: Inhibition of CYP2D6 (unknown origin); assay type: ADME
[2] = target: T1, Cytochrome P450 2C9 (Homo sapiens, UniProt P11712); assay: Inhibition of CYP2C9 (unknown origin); assay type: ADME
[3] = Total brain to plasma partition coefficient, Kp in po dosed rat assessed as (R)-3-(5-fluoro-1H-indol-3-yl)pyrrolidine-2,5-dione; assay type: ADME, organism-based
Outline: (§1)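 Racemate dosed orally to rats; active enantiomer measured in brain, CSF and plasma; total brain/plasma ratio and unbound brain/unbound plasma ratio calculated.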

[4] = Ratio of unbound drug level in brain to plasma in po dosed rat assessed as (R)-3-(5-fluoro-1H-indol-3-yl)pyrrolidine-2,5-dione; assay type: ADME, organism-based; outline: as §1
[5] = target: Cytochrome P450 2C19 (Homo sapiens, UniProt P33261); assay: Time/NADPH-dependent inhibition of CYP2C19 (unknown origin); assay type: ADME
Sequence of Cytochrome P450 2C19 (P33261 whole entry): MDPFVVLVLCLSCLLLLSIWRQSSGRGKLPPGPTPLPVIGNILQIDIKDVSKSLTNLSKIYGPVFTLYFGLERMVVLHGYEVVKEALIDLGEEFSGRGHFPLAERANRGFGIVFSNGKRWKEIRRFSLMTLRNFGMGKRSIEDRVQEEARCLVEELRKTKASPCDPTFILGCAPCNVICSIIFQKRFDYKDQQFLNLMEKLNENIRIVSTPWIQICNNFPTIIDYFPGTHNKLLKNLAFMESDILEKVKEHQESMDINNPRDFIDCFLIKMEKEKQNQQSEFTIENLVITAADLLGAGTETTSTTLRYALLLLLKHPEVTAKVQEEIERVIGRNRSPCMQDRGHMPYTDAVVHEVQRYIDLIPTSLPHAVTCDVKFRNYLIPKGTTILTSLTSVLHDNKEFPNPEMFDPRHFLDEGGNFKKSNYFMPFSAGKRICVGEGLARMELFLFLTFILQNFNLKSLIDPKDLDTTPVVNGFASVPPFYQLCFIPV

[6] = target: T1, Cytochrome P450 2C9; assay: Time-dependent inhibition of CYP2C9 (unknown origin); assay type: ADME
[7] = Intrinsic apparent clearance in dog hepatocytes assessed per million cells; assay type: ADME, cell-based, Canis lupus familiaris, Hepatocyte
[8] = test system: Rattus norvegicus; assay: Oral bioavailability in Wistar-Han rat assessed as (R)-3-(5-fluoro-1H-indol-3-yl)pyrrolidine-2,5-dione at 3 mg/kg; assay type: ADME, organism-based; details: in vivo
[9] = test system: Mus musculus; assay: Cmax in CD-1 mouse assessed as (R)-3-(5-fluoro-1H-indol-3-yl)pyrrolidine-2,5-dione at 3 mg/kg, po; assay type: ADME, organism-based; parameters: dose 3 mg/kg, route oral; details: in vivo
[10] = test system: CT26; assay: Antitumor activity against mouse CT26 tumor model administered as […] co-treated with anti-PDL1 mAb; assay type: functional
[11] = test system: Hepatocyte; assay: Induction of CYP3A4 mRNA expression in human hepatocytes at <100 uM; assay type: ADME, cell-based
[12] = test system: Rattus norvegicus; assay: Tmax in Wistar-Han rat assessed as (R)-3-(5-fluoro-1H-indol-3-yl)pyrrolidine-2,5-dione at 3 mg/kg, po; assay type: ADME, organism-based; details: in vivo
[13] = test system: Canis familiaris; assay: AUC (infinity) in beagle dog assessed as (R)-3-(5-fluoro-1H-indol-3-yl)pyrrolidine-2,5-dione at 3 mg/kg, po; assay type: ADME, organism-based, Canis lupus familiaris; parameters: dose 3 mg/kg, route oral, time infinity; details: in vivo
[14] = Drug metabolism in dog hepatocytes assessed as hydrolysis; assay type: ADME, cell-based, Canis lupus familiaris, Hepatocyte
[15] = test system: Canis familiaris; assay: Oral bioavailability in beagle dog assessed as (R)-3-(5-fluoro-1H-indol-3-yl)pyrrolidine-2,5-dione at 3 mg/kg; assay type: ADME, organism-based, Canis lupus familiaris; details: in vivo
[16] = Inhibition of human p-gp transfected in MDCK cells assessed as decrease in digoxin transport; assay type: cell-based
[17] = test system: Rattus norvegicus; assay: AUC (infinity) in Wistar-Han rat assessed as (R)-3-(5-fluoro-1H-indol-3-yl)pyrrolidine-2,5-dione at 3 mg/kg, po; assay type: ADME, organism-based; parameters: dose 3 mg/kg, route oral, time infinity; details: in vivo
[18] = Drug excretion in dog urine assessed as (R)-3-(5-fluoro-1H-indol-3-yl)pyrrolidine-2,5-dione; assay type: ADME, Canis lupus familiaris; details: in vivo
Outline: (§2)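 Racemate dosed to rats (urine and bile collected) and to dogs (urine collected). The percentage of the dose excreted as unchanged (R)-enantiomer was measured.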

[19] = test system: Mus musculus; assay: Volume of distribution at steady state in CD-1 mouse assessed as (R)-3-(5-fluoro-1H-indol-3-yl)pyrrolidine-2,5-dione at 1 mg/kg, iv by LC-MS/MS method; assay type: ADME, organism-based; details: in vivo
[20] = test system: Rattus norvegicus; assay: AUC (infinity) in Wistar-Han rat assessed as (R)-3-(5-fluoro-1H-indol-3-yl)pyrrolidine-2,5-dione at 1 mg/kg, iv by LC-MS/MS method; assay type: ADME, organism-based; parameters: dose 1 mg/kg, time infinity, route intravenous; details: in vivo
Outline: (§3)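 Racemate given as a single 1 mg/kg IV dose to male CD-1 mice, Wistar-Han rats or beagle dogs (n=3 per species). Plasma levels of the (R)-enantiomer measured by chiral LC-MS/MS. Mean AUCinf, CLp, Vss and t1/2 reported.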

[21] = Drug metabolism in human hepatocytes assessed as oxidation; assay type: ADME, cell-based, Hepatocyte
[22] = test system: Canis familiaris; assay: Half life in beagle dog assessed as (R)-3-(5-fluoro-1H-indol-3-yl)pyrrolidine-2,5-dione at 1 mg/kg, iv by LC-MS/MS method; assay type: ADME, organism-based, Canis lupus familiaris; details: in vivo
[23] = test system: Canis familiaris; assay: Half life in beagle dog assessed as (R)-3-(5-fluoro-1H-indol-3-yl)pyrrolidine-2,5-dione at 3 mg/kg, po; assay type: ADME, organism-based, Canis lupus familiaris; details: in vivo
[24] = target: Voltage-gated inwardly rectifying potassium channel KCNH2 (Homo sapiens, UniProt Q12809); assay: Inhibition of human ERG up to 300 uM relative to control
Sequence of Voltage-gated inwardly rectifying potassium channel KCNH2 (Q12809 whole entry): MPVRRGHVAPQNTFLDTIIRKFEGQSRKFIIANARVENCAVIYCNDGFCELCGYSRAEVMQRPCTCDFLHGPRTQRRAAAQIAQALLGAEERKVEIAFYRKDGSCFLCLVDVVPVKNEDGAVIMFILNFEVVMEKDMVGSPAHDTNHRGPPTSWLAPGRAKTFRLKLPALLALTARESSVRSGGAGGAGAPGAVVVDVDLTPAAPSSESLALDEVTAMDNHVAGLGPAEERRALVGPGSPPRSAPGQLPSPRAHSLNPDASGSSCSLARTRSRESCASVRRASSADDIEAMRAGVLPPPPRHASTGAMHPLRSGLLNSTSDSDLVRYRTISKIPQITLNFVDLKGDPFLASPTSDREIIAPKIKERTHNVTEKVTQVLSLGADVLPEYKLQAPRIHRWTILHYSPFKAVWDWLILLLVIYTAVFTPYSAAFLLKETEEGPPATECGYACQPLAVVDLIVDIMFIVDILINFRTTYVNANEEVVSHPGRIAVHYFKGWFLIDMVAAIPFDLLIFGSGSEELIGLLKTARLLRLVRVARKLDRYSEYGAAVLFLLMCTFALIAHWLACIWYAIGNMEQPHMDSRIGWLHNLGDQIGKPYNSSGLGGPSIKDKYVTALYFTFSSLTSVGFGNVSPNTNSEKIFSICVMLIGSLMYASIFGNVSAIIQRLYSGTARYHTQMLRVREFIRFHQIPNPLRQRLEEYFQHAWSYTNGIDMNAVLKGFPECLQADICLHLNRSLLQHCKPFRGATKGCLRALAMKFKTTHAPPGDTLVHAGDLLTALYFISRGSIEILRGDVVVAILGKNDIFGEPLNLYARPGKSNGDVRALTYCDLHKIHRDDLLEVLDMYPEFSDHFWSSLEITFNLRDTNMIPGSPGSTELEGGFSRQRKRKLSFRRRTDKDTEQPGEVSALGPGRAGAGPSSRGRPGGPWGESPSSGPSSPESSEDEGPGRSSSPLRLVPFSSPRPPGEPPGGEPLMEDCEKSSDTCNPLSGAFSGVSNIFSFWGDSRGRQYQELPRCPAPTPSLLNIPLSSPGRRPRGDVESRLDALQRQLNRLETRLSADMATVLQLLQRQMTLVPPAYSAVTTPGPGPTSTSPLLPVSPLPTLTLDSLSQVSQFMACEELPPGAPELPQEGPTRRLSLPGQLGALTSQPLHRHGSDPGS

[25] = test system: Mus musculus; assay: Tmax in CD-1 mouse assessed as (R)-3-(5-fluoro-1H-indol-3-yl)pyrrolidine-2,5-dione at 3 mg/kg, po; assay type: ADME, organism-based; details: in vivo
[26] = test system: B16-F10; assay: Antitumor activity against mouse B16/F10 tumor model administered as monotherapy; assay type: functional
[27] = Drug metabolism in mouse hepatocytes assessed as oxidation; assay type: ADME, cell-based, Hepatocyte
[28] = test system: Hepatocyte; assay: Induction of CYP1A2 mRNA expression in human hepatocytes at <100 uM; assay type: ADME, cell-based
[29] = test system: Mus musculus; assay: AUC (infinity) in CD-1 mouse assessed as (R)-3-(5-fluoro-1H-indol-3-yl)pyrrolidine-2,5-dione at 1 mg/kg, iv by LC-MS/MS method; assay type: ADME, organism-based; parameters: dose 1 mg/kg, route intravenous, time infinity; details: in vivo; outline: as §3
[30] = target: T1, Cytochrome P450 2C9; assay: Time/NADPH-dependent inhibition of CYP2C9 (unknown origin); assay type: ADME
[31] = Drug excretion in rat bile assessed as (R)-3-(5-fluoro-1H-indol-3-yl)pyrrolidine-2,5-dione; assay type: ADME; details: in vivo; outline: as §2

T1 sequence (P11712 whole entry): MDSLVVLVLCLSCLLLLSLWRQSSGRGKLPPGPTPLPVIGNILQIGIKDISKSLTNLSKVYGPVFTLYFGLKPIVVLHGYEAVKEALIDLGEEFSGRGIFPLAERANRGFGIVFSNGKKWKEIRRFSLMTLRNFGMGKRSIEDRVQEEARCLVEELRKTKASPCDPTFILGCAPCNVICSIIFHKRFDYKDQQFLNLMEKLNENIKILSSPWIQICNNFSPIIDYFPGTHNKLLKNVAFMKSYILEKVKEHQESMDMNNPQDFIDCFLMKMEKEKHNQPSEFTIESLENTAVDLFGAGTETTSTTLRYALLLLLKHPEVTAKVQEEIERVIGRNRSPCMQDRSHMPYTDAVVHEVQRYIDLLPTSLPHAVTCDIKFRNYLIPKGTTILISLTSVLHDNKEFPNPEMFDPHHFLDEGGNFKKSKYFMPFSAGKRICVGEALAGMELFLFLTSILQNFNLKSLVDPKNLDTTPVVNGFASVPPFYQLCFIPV
Sequence of Cytochrome P450 2D6 (P10635 whole entry): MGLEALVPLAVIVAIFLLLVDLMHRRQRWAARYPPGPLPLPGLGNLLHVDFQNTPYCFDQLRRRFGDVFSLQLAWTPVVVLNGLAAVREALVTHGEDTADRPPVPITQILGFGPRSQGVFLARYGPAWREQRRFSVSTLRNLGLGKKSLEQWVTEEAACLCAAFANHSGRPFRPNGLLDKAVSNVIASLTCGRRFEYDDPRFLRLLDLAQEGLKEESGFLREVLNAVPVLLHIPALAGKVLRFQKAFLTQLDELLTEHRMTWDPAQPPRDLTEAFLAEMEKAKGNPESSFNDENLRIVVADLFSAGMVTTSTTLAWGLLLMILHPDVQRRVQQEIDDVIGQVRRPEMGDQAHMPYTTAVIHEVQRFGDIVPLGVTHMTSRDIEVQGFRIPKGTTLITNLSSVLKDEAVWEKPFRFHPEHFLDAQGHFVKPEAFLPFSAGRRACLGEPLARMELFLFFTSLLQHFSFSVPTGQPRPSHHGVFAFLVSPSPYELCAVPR

pIC50 [1]: < 4.00
pIC50 [2]: < 4.00
Kp [3]: 0.51
K(p,uu,brain) [4]: 0.2
inhibition (INH) [5]: Not Active
TDI [6]: Not Active
CLH(app) [7]: 10.3 µL/min
F [8]: 94%
Cmax [9]: 538 ng/mL
Activity [11]: Not Active
Tmax [12]: 78 min
AUC [13]: 237 ng·h/mL
Drug metabolism [14]: Metabolite_Detected
F [15]: 18.6%
pIC50 [16]: < 3.52
AUC [17]: 6940 ng·h/mL
Drug excretion [18]: < 1 %ID
Vdss [19]: 0.787 L/kg
AUC [20]: 2520 ng·h/mL
Drug metabolism [21]: Metabolite_Detected
t1/2 [22]: 48.1 min
t1/2 [23]: 50.4 min
Tmax [25]: 34.8 min
Drug metabolism [27]: Metabolite_Detected
Activity [28]: Not Active
AUC [29]: 1160 ng·h/mL
inhibition (INH) [30]: Not Active
Drug excretion [31]: < 1 %ID
SMILES: O=C1CC(c2c[nH]c3ccc(F)cc23)C(=O)N1 (stereo unspecified) [PF-06840003]
Activity [10]: Active
inhibition (INH) [24]: < 50%
Activity [26]: Active
